We go through 26 compounds from ChEMBL document CHEMBL1158957, “Scopadulciol, an inhibitor of gastric H+, K(+)-ATPase from Scoparia dulcis, and its structure-activity relationships” (J Nat Prod, 1991).

Usually inhibition stands for the drop in the measured response relative to a control, in per cent. Broadly, the IC50 is the concentration needed to halve the response being measured. A lower IC50 goes with higher potency.

For assay [1], the species on record is Sus scrofa. The experiment in a line: Inhibition of H+/K+ ATPase in pig stomach at 10 uM. Type of assay: tissue-based. In a few lines: (§1)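 Enzyme from hog fundic mucosa: vesicles were isolated by differential and sucrose/Ficoll gradient centrifugation, lyophilized, resuspended in water, kept at -80° and used within 2–3 weeks. The 1 ml assay held 10 µg vesicle protein, 3 mM MgSO₄, 3 mM ATP and 40 mM Tris/HCl pH 7.4, ±15 mM KCl. Inorganic phosphate was the read-out, and H⁺,K⁺-ATPase activity was taken as the K⁺-dependent difference.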

For assay [2], the species on record is Sus scrofa. Kind of assay: Inhibition of H+/K+ ATPase in pig stomach at 100 uM. Type of assay: tissue-based. In a few lines: as §1
For assay [3], the species on record is Sus scrofa. Kind of assay: Inhibition of H+/K+ ATPase in pig stomach at 1 uM. Type of assay: tissue-based. In outline:
as §1

Assay [4] can be described thus: Inhibition of H+/K+ ATPase in pig stomach. Type of assay: tissue-based, Sus scrofa. In a few lines: as §1

Values joined by “and” are separate entries in the source; they are usually repeats but may differ in a detail not shown here. Equal values may be shown once.

`C[C@]12CC[C@]3(C1)[C@@H](C[C@@H](OC(=O)c1ccccc1)[C@H]1[C@](C)(C(=O)O)CCC[C@@]13C)C[C@@H]2O`: the values for the inhibition in assay [1], in assay [2] and in assay [3] were 12%, 72% and 1%, respectively.

Turning to `COC(=O)[C@]1(C)CCC[C@@]2(C)[C@H]1[C@H](OC(=O)c1ccccc1)C[C@H]1CC(=O)[C@@]3(C)CC[C@]12C3`, the results for the inhibition in assay [1], in assay [2] and in assay [3] were 74%, 81% and 36%, respectively. The same compound showed an IC50 in assay [4] of 3 µM.

As for `COC(=O)[C@]1(C)CCC[C@@]2(C)[C@H]1[C@H](OC(=O)c1ccccc1)C[C@H]1C[C@@H](O)[C@@]3(C)CC[C@]12C3`, the inhibition in assay [1] was 59%; in assay [2], 64%; in assay [3], 12%.

`C[C@]12CC[C@]3(C1)[C@H](CC2=O)C[C@@H](OC(=O)c1ccccc1)[C@H]1[C@@](CO)(C(=O)O)CCC[C@@]13C`: the inhibition in assay [2] is 24%.

As for `C[C@@]12CC[C@]3(C1)[C@H](CC2=O)C[C@@H](OC(=O)c1ccccc1)[C@H]1[C@](C)(CO)CCC[C@@]13C`, the inhibition in assay [1] is 21%; in assay [2] it was 45%; in assay [3], -1%.

Regarding `COC(=O)[C@]1(C)CCC[C@@]2(C)[C@H]1[C@H](O)C[C@H]1CC(=O)[C@@]3(C)CC[C@]12C3`, the inhibition in assay [1] is 4%; in assay [2] it was 52%; in assay [3], -5%.

On to `C[C@]12CC[C@]3(C1)[C@H](CC2=O)C[C@@H](OC(=O)c1ccccc1)[C@H]1[C@](C)(C(=O)O)CCC[C@@]13C`, for which the inhibition in assay [1] is 21% and 14%; in assay [2], 62% and 64%; in assay [3], 7% and -0%.

`COC(=O)[C@]1(C)CCC[C@@]2(C)[C@H]1[C@H](OC(=O)c1ccccc1)C[C@H]1C[C@H](O)[C@@]3(C)CC[C@]12C3`: the inhibition amounted to 64% in assay [1], 68% in assay [2] and 10% in assay [3].

Turning to `CC(=O)O[C@@H]1C[C@@H]2C[C@@H](OC(=O)c3ccccc3)[C@H]3[C@](C)(C(=O)O)CCC[C@]3(C)[C@]23CC[C@@]1(C)C3`, the inhibition in assay [1] came out at 38%; in assay [2], 98%; in assay [3], 7%.

Consider `C[C@]12CC[C@]3(C1)[C@H](C/C2=N\O)C[C@@H](OC(=O)c1ccccc1)[C@H]1[C@](C)(C(=O)O)CCC[C@@]13C`, for which the values for the inhibition in assay [1], in assay [2] and in assay [3] were 26%, 80% and 11%, respectively.

With `COC(=O)[C@]1(C)CCC[C@@]2(C)[C@H]1[C@H](OC(=O)c1ccccc1)C[C@H]1C/C(=N\O)[C@@]3(C)CC[C@]12C3`, the inhibition in assay [1] was 67%; in assay [2], 75%; in assay [3] it was 24%.

As to `C[C@]12CC[C@]3(C1)[C@@H](C[C@@H](O)[C@H]1[C@](C)(CO)CCC[C@@]13C)C[C@@H]2O`, in assay [2], the inhibition was 24%.

In the case of `C[C@]12CC[C@]3(C1)[C@H](C[C@H]2O)C[C@@H](OC(=O)c1ccccc1)[C@H]1[C@](C)(C(=O)O)CCC[C@@]13C`, the inhibition was 3% in assay [1], 30% in assay [2] and -4% in assay [3].

Consider `C[C@]12CC[C@]3(C1)[C@@H](C[C@@H](O)[C@H]1[C@](C)(CO)CCC[C@@]13C)C[C@H]2O`, for which the inhibition in assay [1] was -3%; in assay [2], 7%.

For the compound `CC(=O)OC[C@]1(C)CCC[C@@]2(C)[C@H]1[C@H](O)C[C@H]1C[C@H](OC(C)=O)[C@@]3(C)CC[C@]12C3`, the inhibition in assay [1] is 40%; in assay [2], 79%; in assay [3], 5%.

Regarding `COC(=O)[C@]1(C)CCC[C@@]2(C)[C@H]1[C@H](OC(=O)c1ccccc1)C[C@H]1C[C@@H](OC(C)=O)[C@@]3(C)CC[C@]12C3`, the inhibition in assay [1] came out at 58%; in assay [2] it was 61%; in assay [3], 35%. The compound further registered an IC50 in assay [4] of 3 µM.

With `CC(=O)O[C@@H]1C[C@H]2CC(=O)[C@@]3(C)CC[C@@]2(C3)[C@@]2(C)CCC[C@@](C)(C(=O)O)[C@H]12`, the values for the inhibition in assay [1], in assay [2] and in assay [3] were 7%, 33% and 1%, respectively.

On to `C[C@]12CC[C@]3(C1)[C@@H](CC(=O)[C@H]1[C@](C)(C(=O)O)CCC[C@@]13C)CC2=O`, for which the inhibition was 1% in assay [1], 12% in assay [2] and -1% in assay [3].

With `COC(=O)[C@]1(C)CCC[C@@]2(C)[C@H]1[C@H](O)C[C@H]1C[C@H](O)[C@@]3(C)CC[C@]12C3`, the inhibition in assay [1] is 5%; in assay [2], 22%; in assay [3] it was -2%.

Consider `CC(=O)OC[C@]1(C)CCC[C@@]2(C)[C@H]1[C@H](OC(=O)c1ccccc1)C[C@H]1CC(=O)[C@@]3(C)CC[C@]12C3`, for which the inhibition worked out at 71% in assay [1], 72% in assay [2] and 40% in assay [3].

In the case of `COC(=O)[C@]1(C)CCC[C@@]2(C)[C@H]1[C@H](OC(=O)c1ccccc1)C[C@H]1C[C@H](OC(C)=O)[C@@]3(C)CC[C@]12C3`, the inhibition in assay [1] turned out to be 61%; in assay [2], 62%; in assay [3] it was 49%.

Regarding `CC(=O)OC[C@]1(C)CCC[C@@]2(C)[C@H]1[C@H](O)C[C@H]1C[C@@H](OC(C)=O)[C@@]3(C)CC[C@]12C3`, the inhibition in assay [1] is 33%; in assay [2] it was 62%; in assay [3] it was -2%.

Take `CC(=O)O[C@H]1C[C@@H]2C[C@@H](OC(=O)c3ccccc3)[C@H]3[C@](C)(C(=O)O)CCC[C@]3(C)[C@]23CC[C@@]1(C)C3`: the results for the inhibition in assay [1], in assay [2] and in assay [3] were 21%, 94% and 3%, respectively.

On to `C[C@]12CC[C@]3(C1)[C@@H](C[C@@H](O)[C@H]1[C@](C)(C(=O)O)CCC[C@@]13C)C[C@@H]2O`, for which, in assay [2], the inhibition was 8%.

Consider `CC(=O)O[C@H]1C[C@@H]2C[C@@H](O)[C@H]3[C@](C)(C(=O)O)CCC[C@]3(C)[C@]23CC[C@@]1(C)C3`, for which the inhibition in assay [1] was 13%; in assay [2], 21%; in assay [3], 2%.

Regarding `CC(=O)OC[C@]1(C)CCC[C@@]2(C)[C@H]1[C@H](OC(C)=O)C[C@H]1C[C@H](OC(C)=O)[C@@]3(C)CC[C@]12C3`, the inhibition in assay [1] came to 18%; in assay [2], 57%; in assay [3], 13%.
